system: Enterococcus faecium; test: Antimicrobial activity against Enterococcus faecium 10-5 after 18-24 hrs by two-fold serial dilution method; type: functional
In short: (§1)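 Agar-medium twofold serial dilution against Gram-positive and Gram-negative strains; MIC taken as the lowest compound concentration giving complete inhibition of bacterial growth after incubation at 35 °C for 18-24 h.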

Q: COc1ccc(CO/N=C2\CN(c3nc4c(cc3F)c(=O)c(C(=O)O)cn4C3CC3)CC2CN)c(Cl)c1OC.CS(=O)(=O)O (racemic) was tested. Which MIC did it give?
A: The MIC was 4 µg/mL.

system: Staphylococcus epidermidis; test: Antimicrobial activity against extended spectrum beta-lactamases-producing methicillin-sensitive Staphylococcus epidermidis 10-11 after 18-24 hrs by two-fold serial dilution method; type: functional; in short: as §1

Q: With COc1ccc(CO/N=C2\CN(c3nc4c(cc3F)c(=O)c(C(=O)O)cn4C3CC3)CC2CN)c(Cl)c1OC.CS(=O)(=O)O (racemic) as the compound, how does the MIC read?
A: Its MIC is 0.25 µg/mL.

system: Enterococcus faecalis; test: Antimicrobial activity against Enterococcus faecalis 10-7 after 18-24 hrs by two-fold serial dilution method; type: functional; in short: as §1

Q: Which MIC does the source give for COc1ccc(CO/N=C2\CN(c3nc4c(cc3F)c(=O)c(C(=O)O)cn4C3CC3)CC2CN)c(Cl)c1OC.CS(=O)(=O)O (racemic) here?
A: Its MIC is 2 µg/mL.

system: Escherichia coli; test: Antimicrobial activity against extended spectrum beta-lactamases-producing Escherichia coli 10-3 after 18-24 hrs by two-fold serial dilution method; type: functional; in short: as §1

Q: For COc1ccc(CO/N=C2\CN(c3nc4c(cc3F)c(=O)c(C(=O)O)cn4C3CC3)CC2CN)c(Cl)c1OC.CS(=O)(=O)O (racemic), which MIC is on record?
A: Its MIC is > 128 µg/mL.

system: Klebsiella pneumoniae; test: Antimicrobial activity against Klebsiella pneumoniae 10-3 after 18-24 hrs by two-fold serial dilution method; type: functional; in short: as §1

Q: How did the MIC turn out when COc1ccc(CO/N=C2\CN(c3nc4c(cc3F)c(=O)c(C(=O)O)cn4C3CC3)CC2CN)c(Cl)c1OC.CS(=O)(=O)O (racemic) was run?
A: The MIC was 8 µg/mL.

system: Klebsiella pneumoniae; test: Antimicrobial activity against extended spectrum beta-lactamases-producing Klebsiella pneumoniae 10-1 after 18-24 hrs by two-fold serial dilution method; type: functional; in short: as §1

Q: With COc1ccc(CO/N=C2\CN(c3nc4c(cc3F)c(=O)c(C(=O)O)cn4C3CC3)CC2CN)c(Cl)c1OC.CS(=O)(=O)O (racemic) as the compound, how does the MIC read?
A: The MIC was > 128 µg/mL.

system: Streptococcus pneumoniae; test: Antimicrobial activity against extended spectrum beta-lactamases-producing Streptococcus pneumoniae 10-4 after 18-24 hrs by two-fold serial dilution method; type: functional; in short: as §1

Q: With COc1ccc(CO/N=C2\CN(c3nc4c(cc3F)c(=O)c(C(=O)O)cn4C3CC3)CC2CN)c(Cl)c1OC.CS(=O)(=O)O (racemic) as the compound, how does the MIC read?
A: The MIC was 0.06 µg/mL.

system: Escherichia coli; test: Antimicrobial activity against Escherichia coli 10-1 after 18-24 hrs by two-fold serial dilution method; type: functional; in short: as §1

Q: Which MIC does the source give for COc1ccc(CO/N=C2\CN(c3nc4c(cc3F)c(=O)c(C(=O)O)cn4C3CC3)CC2CN)c(Cl)c1OC.CS(=O)(=O)O (racemic) here?
A: Its MIC is > 128 µg/mL.

system: Staphylococcus aureus; test: Antimicrobial activity against Staphylococcus aureus ATCC […] after 18-24 hrs by two-fold serial dilution method; type: functional; in short: as §1

Q: Which MIC does the source give for COc1ccc(CO/N=C2\CN(c3nc4c(cc3F)c(=O)c(C(=O)O)cn4C3CC3)CC2CN)c(Cl)c1OC.CS(=O)(=O)O (racemic) here?
A: The MIC was 0.008 µg/mL.

system: Staphylococcus epidermidis; test: Antimicrobial activity against extended spectrum beta-lactamases-producing methicillin-resistant Staphylococcus epidermidis 10-10 after 18-24 hrs by two-fold serial dilution method; type: functional
In short: (§2)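 Agar twofold serial dilution MIC against clinical isolates. MIC was taken as the lowest concentration giving complete inhibition of bacterial growth after incubation at 35 °C for 18-24 h.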

Q: How did the MIC turn out when COc1ccc(CO/N=C2\CN(c3nc4c(cc3F)c(=O)c(C(=O)O)cn4C3CC3)CC2CN)c(Cl)c1OC.CS(=O)(=O)O (racemic) was run?
A: Its MIC is 0.5 µg/mL.

system: Staphylococcus aureus; test: Antimicrobial activity against extended spectrum beta-lactamases-producing methicillin-sensitive Staphylococcus aureus 10-14 after 18-24 hrs by two-fold serial dilution method; type: functional; in short: as §1

Q: Which MIC does the source give for COc1ccc(CO/N=C2\CN(c3nc4c(cc3F)c(=O)c(C(=O)O)cn4C3CC3)CC2CN)c(Cl)c1OC.CS(=O)(=O)O (racemic) here?
A: Its MIC is 0.015 µg/mL.

system: Pseudomonas aeruginosa; test: Antimicrobial activity against Pseudomonas aeruginosa 10-12 after 18-24 hrs by two-fold serial dilution method; type: functional; in short: as §1

Q: Which MIC does the source give for COc1ccc(CO/N=C2\CN(c3nc4c(cc3F)c(=O)c(C(=O)O)cn4C3CC3)CC2CN)c(Cl)c1OC.CS(=O)(=O)O (racemic) here?
A: The MIC was 16 µg/mL.

system: Escherichia coli; test: Antimicrobial activity against Escherichia coli ATCC 25922 after 18-24 hrs by two-fold serial dilution method; type: functional; in short: as §1

Q: How did the MIC turn out when COc1ccc(CO/N=C2\CN(c3nc4c(cc3F)c(=O)c(C(=O)O)cn4C3CC3)CC2CN)c(Cl)c1OC.CS(=O)(=O)O (racemic) was run?
A: Its MIC is 0.25 µg/mL.

system: Escherichia coli; test: Antimicrobial activity against extended spectrum beta-lactamases-producing Escherichia coli 10-4 after 18-24 hrs by two-fold serial dilution method; type: functional; in short: as §1

Q: Which MIC does the source give for COc1ccc(CO/N=C2\CN(c3nc4c(cc3F)c(=O)c(C(=O)O)cn4C3CC3)CC2CN)c(Cl)c1OC.CS(=O)(=O)O (racemic) here?
A: Its MIC is 4 µg/mL.

system: Pseudomonas aeruginosa; test: Antimicrobial activity against extended spectrum beta-lactamases-producing Pseudomonas aeruginosa 10-15 after 18-24 hrs by two-fold serial dilution method; type: functional; in short: as §1

Q: Which MIC does the source give for COc1ccc(CO/N=C2\CN(c3nc4c(cc3F)c(=O)c(C(=O)O)cn4C3CC3)CC2CN)c(Cl)c1OC.CS(=O)(=O)O (racemic) here?
A: Its MIC is 32 µg/mL.

system: Pseudomonas aeruginosa; test: Antimicrobial activity against extended spectrum beta-lactamases-producing Pseudomonas aeruginosa 10-5 after 18-24 hrs by two-fold serial dilution method; type: functional; in short: as §1

Q: With COc1ccc(CO/N=C2\CN(c3nc4c(cc3F)c(=O)c(C(=O)O)cn4C3CC3)CC2CN)c(Cl)c1OC.CS(=O)(=O)O (racemic) as the compound, how does the MIC read?
A: The MIC was 16 µg/mL.

system: Staphylococcus aureus; test: Antimicrobial activity against extended spectrum beta-lactamases-producing methicillin-sensitive Staphylococcus aureus 10-13 after 18-24 hrs by two-fold serial dilution method; type: functional; in short: as §1

Q: How did the MIC turn out when COc1ccc(CO/N=C2\CN(c3nc4c(cc3F)c(=O)c(C(=O)O)cn4C3CC3)CC2CN)c(Cl)c1OC.CS(=O)(=O)O (racemic) was run?
A: Its MIC is 0.015 µg/mL.

system: Staphylococcus epidermidis; test: Antimicrobial activity against extended spectrum beta-lactamases-producing methicillin-resistant Staphylococcus epidermidis 10-13 after 18-24 hrs by two-fold serial dilution method; type: functional; in short: as §2

Q: With COc1ccc(CO/N=C2\CN(c3nc4c(cc3F)c(=O)c(C(=O)O)cn4C3CC3)CC2CN)c(Cl)c1OC.CS(=O)(=O)O (racemic) as the compound, how does the MIC read?
A: Its MIC is 0.5 µg/mL.
